The text below walks through data of ChEMBL document CHEMBL1154352, “Toll-like receptor 7 selective synthetic oligoribonucleotide agonists: synthesis and structure-activity relationship studies” (J Med Chem, 2009).

Test [1] has as its target T1, Toll-like receptor 7 (Homo sapiens) (UniProt Q9NYK1).
T1 sequence (whole entry): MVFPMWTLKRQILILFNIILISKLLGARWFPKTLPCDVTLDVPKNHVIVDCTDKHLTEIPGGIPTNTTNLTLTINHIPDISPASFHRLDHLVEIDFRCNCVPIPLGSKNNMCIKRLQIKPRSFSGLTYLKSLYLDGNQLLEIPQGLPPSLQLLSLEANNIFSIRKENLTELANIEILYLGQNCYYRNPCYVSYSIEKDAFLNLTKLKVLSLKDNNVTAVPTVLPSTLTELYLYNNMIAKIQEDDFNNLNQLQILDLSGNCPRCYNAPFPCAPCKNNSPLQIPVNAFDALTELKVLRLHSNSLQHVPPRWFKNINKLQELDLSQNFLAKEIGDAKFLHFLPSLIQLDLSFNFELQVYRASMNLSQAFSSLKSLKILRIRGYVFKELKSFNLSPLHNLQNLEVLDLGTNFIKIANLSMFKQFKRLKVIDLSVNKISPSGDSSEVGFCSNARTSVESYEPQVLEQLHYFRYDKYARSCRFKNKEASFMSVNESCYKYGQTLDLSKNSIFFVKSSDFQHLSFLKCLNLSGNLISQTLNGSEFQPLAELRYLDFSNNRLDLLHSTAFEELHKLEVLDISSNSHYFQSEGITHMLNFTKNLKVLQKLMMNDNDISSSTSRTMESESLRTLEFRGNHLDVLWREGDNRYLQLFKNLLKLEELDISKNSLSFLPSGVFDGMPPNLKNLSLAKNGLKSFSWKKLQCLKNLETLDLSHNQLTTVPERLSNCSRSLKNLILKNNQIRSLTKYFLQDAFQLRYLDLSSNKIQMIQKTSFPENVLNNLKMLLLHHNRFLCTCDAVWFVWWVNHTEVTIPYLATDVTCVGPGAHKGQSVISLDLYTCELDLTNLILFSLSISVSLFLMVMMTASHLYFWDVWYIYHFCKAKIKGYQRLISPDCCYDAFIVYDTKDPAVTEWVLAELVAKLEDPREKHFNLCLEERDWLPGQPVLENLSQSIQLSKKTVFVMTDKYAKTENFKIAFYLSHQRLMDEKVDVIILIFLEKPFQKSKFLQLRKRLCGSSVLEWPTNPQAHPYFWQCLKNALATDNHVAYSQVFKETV
The experiment in a line: Activation of human TLR7 expressed in HEK293XL assessed as fold induction of NF-kappaB activity at 50 ug/ml after 18 hrs by reporter gene assay relative to control. In outline: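 HEK293 cells stably expressing human TLR7 or TLR8, transiently transfected with SEAP reporter plasmid; medium replaced, SIMRA compounds added, 18 h incubation. Supernatant SEAP measured by QuantiBlue; expressed as fold increase in NF-κB activity over PBS control. Tabulated data at 50 μg/mL, representative of three independent experiments.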
Background: In a reporter assay the amount or activity of a reporter protein is the signal.

The target in test [2] is T2, Toll-like receptor 9 (Mus musculus) (UniProt Q9EQU3).
T2 sequence (whole entry): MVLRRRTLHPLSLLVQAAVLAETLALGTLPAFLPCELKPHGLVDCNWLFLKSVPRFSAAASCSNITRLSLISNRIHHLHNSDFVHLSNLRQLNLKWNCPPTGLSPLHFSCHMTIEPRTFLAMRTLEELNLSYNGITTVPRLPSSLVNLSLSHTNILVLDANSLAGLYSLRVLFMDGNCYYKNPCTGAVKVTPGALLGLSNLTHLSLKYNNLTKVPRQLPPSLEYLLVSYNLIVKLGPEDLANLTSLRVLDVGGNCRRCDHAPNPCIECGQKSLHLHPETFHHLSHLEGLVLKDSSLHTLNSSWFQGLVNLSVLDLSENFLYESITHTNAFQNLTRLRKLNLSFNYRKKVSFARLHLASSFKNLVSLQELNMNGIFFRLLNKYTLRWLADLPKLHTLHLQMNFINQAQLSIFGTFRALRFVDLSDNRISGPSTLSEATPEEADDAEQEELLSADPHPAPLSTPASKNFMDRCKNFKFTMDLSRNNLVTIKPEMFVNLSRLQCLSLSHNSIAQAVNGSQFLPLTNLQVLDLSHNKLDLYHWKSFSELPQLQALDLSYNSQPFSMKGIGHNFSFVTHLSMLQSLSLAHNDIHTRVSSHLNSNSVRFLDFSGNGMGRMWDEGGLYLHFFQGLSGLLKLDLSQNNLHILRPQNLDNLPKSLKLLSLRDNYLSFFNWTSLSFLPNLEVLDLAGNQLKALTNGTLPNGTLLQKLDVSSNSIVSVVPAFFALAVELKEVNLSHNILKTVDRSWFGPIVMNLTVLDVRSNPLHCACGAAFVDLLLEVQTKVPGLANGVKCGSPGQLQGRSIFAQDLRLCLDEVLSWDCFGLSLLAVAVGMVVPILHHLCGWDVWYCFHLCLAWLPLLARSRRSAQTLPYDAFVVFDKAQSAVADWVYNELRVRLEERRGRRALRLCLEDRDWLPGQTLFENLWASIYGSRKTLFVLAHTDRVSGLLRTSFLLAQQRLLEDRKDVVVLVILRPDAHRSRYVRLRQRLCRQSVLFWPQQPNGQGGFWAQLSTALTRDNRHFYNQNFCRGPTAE
The experiment in a line: Activation of mouse TLR9 expressed in HEK293 assessed as induction of NF-kappaB activity reporter gene assay. It counts as cell-based.

Test [3] relates to Splenocyte. The experiment in a line: Immunomodulatory activity in C57BL/6 mouse splenocytes bearing TLR7 receptor assessed as IL6 release at 100 ug/ml after 24 hrs by ELISA. Type of test: functional, cell-based. In outline: (§1)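 C57BL/6 splenocytes in RPMI 1640 with 10% FBS, penicillin/streptomycin, 2 mM L-glutamine, plated at 5 × 10^6 cells/mL; compounds in PBS added, 37 °C for 24 h. Supernatant IL-12 and IL-6 by ELISA; representative of three independent experiments.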
On the technique in general: ELISA stands for enzyme-linked immunosorbent assay.

The test system of test [4] is Splenocyte. In words: Immunomodulatory activity in C57BL/6 mouse splenocytes bearing TLR7 receptor assessed as IL12 release at 100 ug/ml after 24 hrs by ELISA. Type of test: functional, cell-based. The method in brief:
as §1

Test [5] concerns PBMC. The experiment in a line: Immunomodulatory activity in human PBMC assessed as induction of IL12 at 100 ug/ml after 24 hrs. Type of test: functional, cell-based. The method in brief:
(§2)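 Human PBMCs plated at 5 × 10^6 cells/mL; compounds dissolved in PBS added at various concentrations, 37 °C for 24 h. Supernatant cytokines/chemokines quantified with human Luminex multiplex kit.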

Test [6] concerns PBMC. The experiment in a line: Immunomodulatory activity in human PBMC assessed as induction of TNFalpha at 100 ug/ml after 24 hrs. Type of test: functional, cell-based. The method in brief: as §2

Calls of active or inactive are those of the source. No cut-off for these calls is given here.

On to `Nc1ccn([C@@H]2O[C@H](CO[C@H]3[C@@H](O)[C@H](n4cnc5c(N)ncnc54)O[C@@H]3COP(=O)(S)O[C@H]3[C@@H](O)[C@H](n4ccc5c(=O)[nH]c(N)nc54)O[C@@H]3COP(=O)(S)O[C@H]3[C@@H](O)[C@H](n4ccc(=O)[nH]c4=O)O[C@@H]3COP(=O)(S)O[C@H]3[C@@H](O)[C@H](n4cnc5c(N)ncnc54)O[C@@H]3COP(=O)(S)O[C@H]3[C@@H](O)[C@H](n4ccc5c(=O)[nH]c(N)nc54)O[C@@H]3COP(=O)(S)O[C@H]3[C@@H](O)[C@H](n4ccc(=O)[nH]c4=O)O[C@@H]3CO)[C@@H](OP(=O)(S)OC[C@H]3O[C@@H](n4ccc5c(=O)[nH]c(N)nc54)[C@H](O)[C@@H]3OP(=O)(S)OC[C@H]3O[C@@H](n4cnc5c(N)ncnc54)[C@H](O)[C@@H]3OP(=O)(S)OC[C@H]3O[C@@H](n4ccc(=O)[nH]c4=O)[C@H](O)[C@@H]3OP(=O)(S)OC[C@H]3O[C@@H](n4ccc(=O)[nH]c4=O)[C@H](O)[C@@H]3OP(=O)(S)OCC(O)COP(=O)(S)O[C@H]3[C@@H](O)[C@H](n4ccc(=O)[nH]c4=O)O[C@@H]3COP(=O)(S)O[C@H]3[C@@H](O)[C@H](n4ccc(=O)[nH]c4=O)O[C@@H]3COP(=O)(S)O[C@H]3[C@@H](O)[C@H](n4cnc5c(N)ncnc54)O[C@@H]3COP(=O)(S)O[C@H]3[C@@H](O)[C@H](n4ccc5c(=O)[nH]c(N)nc54)O[C@@H]3COP(=O)(S)O[C@H]3[C@@H](O)[C@H](n4ccc(N)nc4=O)O[C@@H]3CO[C@H]3[C@@H](O)[C@H](n4cnc5c(N)ncnc54)O[C@@H]3COP(=O)(S)O[C@H]3[C@@H](O)[C@H](n4ccc5c(=O)[nH]c(N)nc54)O[C@@H]3COP(=O)(S)O[C@H]3[C@@H](O)[C@H](n4ccc(=O)[nH]c4=O)O[C@@H]3COP(=O)(S)O[C@H]3[C@@H](O)[C@H](n4cnc5c(N)ncnc54)O[C@@H]3COP(=O)(S)O[C@H]3[C@@H](O)[C@H](n4ccc5c(=O)[nH]c(N)nc54)O[C@@H]3COP(=O)(S)O[C@H]3[C@@H](O)[C@H](n4ccc(=O)[nH]c4=O)O[C@@H]3CO)[C@H]2O)c(=O)n1` (some centres not stated), for which, in test [1], the fold change (FC) stood at 17.5. Besides, the outcome in test [2] was inactive. In addition, the outcome with Splenocyte [3] and in the test on Splenocyte [4] was Active. For the same compound, the Activity was 102 pg/mL in the test with PBMC [5] and 0 pg/mL with PBMC [6].
As for `Nc1ccn([C@@H]2O[C@H](COP(=O)(S)O[C@H]3[C@@H](O)[C@H](n4cnc5c(N)ncnc54)O[C@@H]3COP(=O)(S)O[C@H]3[C@@H](O)[C@H](n4cnc5c(N)ncnc54)O[C@@H]3CO)[C@@H](OP(=O)(S)OC[C@H]3O[C@@H](n4ccc(=O)[nH]c4=O)[C@H](O)[C@@H]3OP(=O)(S)OC[C@H]3O[C@@H](n4ccc(=O)[nH]c4=O)[C@H](O)[C@@H]3OP(=O)(S)OC[C@H]3O[C@@H](n4ccc5c(=O)[nH]c(N)nc54)[C@H](O)[C@@H]3OP(=O)(S)OC[C@H]3O[C@@H](n4cnc5c(N)ncnc54)[C@H](O)[C@@H]3OP(=O)(S)OC[C@H]3O[C@@H](n4ccc5c(=O)[nH]c(N)nc54)[C@H](O)[C@@H]3OP(=O)(S)OC[C@H]3O[C@@H](n4ccc(N)nc4=O)[C@H](O)[C@@H]3OP(=O)(S)OC[C@H]3O[C@@H](n4ccc(=O)[nH]c4=O)[C@H](O)[C@@H]3OP(=O)(S)OC[C@H]3O[C@@H](n4ccc(=O)[nH]c4=O)[C@H](O)[C@@H]3OP(=O)(S)OCC(O)COP(=O)(S)O[C@H]3[C@@H](O)[C@H](n4ccc(=O)[nH]c4=O)O[C@@H]3COP(=O)(S)O[C@H]3[C@@H](O)[C@H](n4ccc(=O)[nH]c4=O)O[C@@H]3COP(=O)(S)O[C@H]3[C@@H](O)[C@H](n4ccc(N)nc4=O)O[C@@H]3COP(=O)(S)O[C@H]3[C@@H](O)[C@H](n4ccc5c(=O)[nH]c(N)nc54)O[C@@H]3COP(=O)(S)O[C@H]3[C@@H](O)[C@H](n4cnc5c(N)ncnc54)O[C@@H]3COP(=O)(S)O[C@H]3[C@@H](O)[C@H](n4ccc5c(=O)[nH]c(N)nc54)O[C@@H]3COP(=O)(S)O[C@H]3[C@@H](O)[C@H](n4ccc(=O)[nH]c4=O)O[C@@H]3COP(=O)(S)O[C@H]3[C@@H](O)[C@H](n4ccc(=O)[nH]c4=O)O[C@@H]3COP(=O)(S)O[C@H]3[C@@H](O)[C@H](n4ccc(N)nc4=O)O[C@@H]3COP(=O)(S)O[C@H]3[C@@H](O)[C@H](n4cnc5c(N)ncnc54)O[C@@H]3COP(=O)(S)O[C@H]3[C@@H](O)[C@H](n4cnc5c(N)ncnc54)O[C@@H]3CO)[C@H]2O)c(=O)n1` (some centres not stated), the fold change (FC) in test [1] is 20.1. Besides, the outcome in test [2] was inactive. The outcome in the test with Splenocyte [3] and in the test with Splenocyte [4] was Active. For the same compound, the values for the Activity with PBMC [5] and with PBMC [6] were 527 pg/mL and 74.4 pg/mL, respectively.
